# Only some compounds are listed: those with a hit (about 2.2% of all), similar ones and a draw of the others.
# GRK2 aptamer HTS: blocks RNA aptamer binding to human GRK2; bead flow cytometry, FAM-aptamer displacement from GRK2; inhibition of aptamer binding, % at 10 µM; hit rate 0.59% among 330,000; AID 488847;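 active means inhibition of aptamer binding above 40%, roughly 3 SD of noise, on plates passing a quality check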;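 further: median bead fluorescence of bound FAM aptamer so fluorescent compounds give negative values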
# Target sequence (P25098 whole entry, looked up): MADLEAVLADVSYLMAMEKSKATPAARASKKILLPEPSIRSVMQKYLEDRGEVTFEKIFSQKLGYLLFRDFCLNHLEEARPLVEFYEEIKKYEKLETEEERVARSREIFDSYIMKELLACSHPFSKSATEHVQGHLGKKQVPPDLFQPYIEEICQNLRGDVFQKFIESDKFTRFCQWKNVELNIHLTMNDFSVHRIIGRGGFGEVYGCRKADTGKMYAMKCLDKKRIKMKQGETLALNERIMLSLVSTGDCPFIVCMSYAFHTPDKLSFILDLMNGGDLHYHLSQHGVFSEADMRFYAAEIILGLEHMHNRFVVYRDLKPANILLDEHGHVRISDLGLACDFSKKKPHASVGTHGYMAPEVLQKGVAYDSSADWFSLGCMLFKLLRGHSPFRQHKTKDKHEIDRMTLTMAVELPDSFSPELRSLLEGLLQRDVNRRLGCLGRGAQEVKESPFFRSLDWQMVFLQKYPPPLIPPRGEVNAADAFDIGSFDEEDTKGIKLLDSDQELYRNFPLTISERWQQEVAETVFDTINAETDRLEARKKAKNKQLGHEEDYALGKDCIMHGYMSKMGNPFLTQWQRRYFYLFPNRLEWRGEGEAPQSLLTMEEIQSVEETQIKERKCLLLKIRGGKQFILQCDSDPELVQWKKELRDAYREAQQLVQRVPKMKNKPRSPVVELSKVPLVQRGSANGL
# DNMT1 inh: DNMT1 (human) enzyme inhibition; P26358; DNMT1 molecular beacon, Hinp1I cleavage, fluorescence; inhibition (reported as % activation of signal), % at 10 µM; hit rate 0.83% among 360,000; in the data active means inhibition above about 50%
# STEP inh: blocks human striatal-enriched tyrosine phosphatase. P54829. inhibition, % at 20 µM. recombinant STEP, OMFP fluorogenic substrate, fluorescence. hit rate 0.25% among 360,000;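 active means inhibition at 20 µM, scaled per plate between control wells, above about 37%, limit read from the data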;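 further: 0% = DMSO with enzyme and substrate and 100% = substrate only without enzyme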
#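 System: STEP (striatal-enriched tyrosine phosphatase) enzyme, cell-free; medium: Bis-Tris pH 6.0 buffer with DTT, detergent; dosing: 20 µM, 1% DMSO; times: reaction 20 min, ambient temperature; detection: fluorescence, 480/540 nm; read-out basis: normalized % inhibition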
# SUMO1 PPI mod: alters human SUMO1 binding to SIM partners; P63165; SUMO1 binding to a labelled peptide, TR-FRET, 1 h; inhibition, % at 20 µM; hit rate 0.33% among 360,000; AID 602429; in the data active means inhibition above about 37%
# LMPTP block: blocks human LMPTP phosphatase; P24666; recombinant LMPTP-A, OMFP fluorogenic substrate, fluorescence intensity; inhibition, % at 20 µM; hit rate 0.22% among 360,000; AID 651560;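 active means compounds that cut the enzyme signal by at least half of the control window in the single-dose screen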;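 further: plate controls were DMSO wells with enzyme plus substrate for no effect and substrate without enzyme for full effect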
#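 Assay system: LMPTP-A phosphatase enzyme | Input: 0.625 nM enzyme | Also added: Fluorogenic phosphatase substrate OMFP at 400 µM final | Compound dosing: One test concentration per compound, 20 µM, with 3% DMSO overall | Schedule: 50 min enzyme reaction at room temperature, protected from light | Signal: Fluorescence intensity | Benchmarks: no-enzyme and uninhibited controls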
# Scp1 inh: inhibitors of human Scp-1 phosphatase; AID 493091; inhibition, % at 20 µM; Q9GZU7; hit rate 0.88% among 340,000; Recombinant Scp1, phosphopeptide, malachite green phosphate absorbance;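 active means inhibition above about 50% at 20 µM, limit read from the data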;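 further: plate controls were DMSO wells with enzyme for no effect and wells lacking enzyme for full effect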
#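 Incubation: 45 min enzyme reaction at room temperature / System: truncated SCP-1 phosphatase (76-261aa) / Reagent: Phospho 17-mer peptide substrate / Buffer or medium: Acidic Tris acetate buffer with magnesium and detergent / Signal: absorbance at 630 nm / Doses: one concentration, 20 µM, with 1.0% DMSO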
# Scp-1 conf: confirmation of human Scp-1 phosphatase inhibitors; shares compounds with Scp1 inh; recombinant SCP-1 catalytic domain, phosphate release, malachite green absorbance; inhibition, % at 20 µM; hit rate 61% among 2,500; AID 540281;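 further: plate controls were DMSO with enzyme for no effect and buffer wells lacking enzyme for full effect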
# Scp-1 MG ctr: interferes with malachite green readout, flagging false Scp-1 hits; shares compounds with Scp1 inh; AID 540313; apparent inhibition (interference), % at 20 µM; 2,500 tested, under 10 active; Colorimetric interference counterscreen, malachite green absorbance 630 nm;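 further: compounds added after enzyme reaction finished so only phosphate colour detection is probed; plate controls were DMSO wells with completed Scp-1 reaction for no effect and substrate wells lacking enzyme for full effect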
# Scp1 DSF: Scp-1 (human) binding by thermal shift; shares compounds with Scp1 inh; Recombinant SCP1, Sypro Orange thermal shift Tm; thermal shift relative to vanadate control, % at 40 µM; hit rate 25% among 1,500;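 active means substances whose mean melting-temperature shift, as a percentage of the reference inhibitor's shift, reaches about 5.3%, limit read from the data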;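 further: 0% = Tm of DMSO wells and 100% = Tm with sodium orthovanadate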
# * = called active by the depositor; . = no result shown.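 How the source made its calls, unless noted: active means inhibition of at least 30% at 20 µM; inactive means the rest.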
SMILES,GRK2 aptamer HTS,DNMT1 inh,STEP inh,SUMO1 PPI mod,LMPTP block,Scp1 inh,Scp-1 conf,Scp-1 MG ctr,Scp1 DSF
COc1cc(/C=C(/C#N)C(=O)Nc2ccccc2)ccc1OCc1ccc(C(=O)O)cc1,2.0,-1.6,26.6,8.2,17.5,81.7*,57.7*,-22.5,2.8
CC(=O)N1CCOc2ccc(S(=O)(=O)NC[C@H]3O[C@@H](n4ccc(=O)[nH]c4=O)[C@H](O)[C@@H]3O)cc21,.,1.7,-2.5,-1.3,-0.7,8.2,-17.2,-16.2,.
CCN(CC)C(=O)C1=C(C)N(Cc2ccc(OC)cc2)C(=O)C(CC(=O)NC2CCCC2)C1 (stereo unspecified),.,2.9,-1.6,3.7,-0.4,.,.,.,.
O=C1C2C(C(=O)N1/N=C/c1ccc([N+](=O)[O-])o1)C1C=CC2C12CC2 (stereo unspecified),4.0,-0.6,2.2,-13.8,-0.3,-2.4,.,.,.
CC(=O)Oc1ccc(/C=C(\NC(=O)c2ccco2)C(=O)NCc2ccccc2)cc1,0.0,-0.7,-0.8,-5.6,-0.5,53.5*,-6.2,-5.7,.
O=C(C[C@@H]1C=C[C@@H](NC(=O)c2cccnc2)[C@@H](CO)O1)NCc1ccncn1,.,.,.,4.9,-2.3,.,.,.,.
Clc1nc(Cl)nc(-c2cn(-c3ccccc3)c3ccccc23)n1,0.0,.,.,.,.,90.9*,71.5*,-15.1,-24.7
O=C(O)c1cc(N2C(=O)C=CC2=O)cc(N2C(=O)C=CC2=O)c1,.,82.3*,26.6,49.6*,2.7,81.8*,49.7*,-7.1,-4.1
Cc1nc2c(c(=O)n1CCC1=CCCCC1)c1nc3ccccc3nc1n2/N=C/c1ccccc1,0.0,13.3,3.8,-11.0,2.8,2.9,.,.,.
Cc1nnc(NC(=O)CCSCCC(=O)Nc2nnc(C)s2)s1,7.0,32.3,0.0,28.1,1.1,81.7*,74.3*,-7.6,2.3
CCOC(=O)N1CCN(C(=O)C[C@@H]2C[C@@]3(C(=O)OCC)CCCC=C3N(CCC3=CCCCC3)C2=O)CC1,.,.,.,10.9,-1.6,.,.,.,.
Nc1cc(C(=O)OCC(=O)c2ccc(CC(=O)N3CCOCC3)s2)ccc1Cl,0.0,1.8,2.5,-9.3,8.2,54.2*,39.4*,-15.8,6.2*
CCn1nc([N+](=O)[O-])c2c(-c3nc4ccccc4o3)c(N)n(CCCOC)c2c1=O,0.0,34.8,9.6,18.1,22.9,84.8*,78.3*,-9.5,1.9
O=C(Cn1cc([N+](=O)[O-])cn1)N1CCCc2ccccc21,0.0,-0.6,-0.2,-4.6,-0.7,0.6,.,.,.
CCOc1ccc(NC(=O)CN(C)C(=O)c2ccc(N3CCCC3)c([N+](=O)[O-])c2)cc1OCC,0.0,-1.8,2.7,-23.1,1.4,52.7*,-18.4,-17.8,.
CC(=O)Nc1ccccc1C(=O)C(=O)Nc1ccccc1,4.0,7.8,-3.3,-1.4,-1.4,0.0,.,.,.
COc1cc(/C=N/N=C2/NC(=O)C(CC(=O)O)S2)ccc1OCc1ccc(Cl)cc1 (stereo unspecified),1.0,-2.2,-1.3,-3.1,-1.0,58.5*,70.0*,-5.4,-7.5
CN(C)CCOc1ccccc1-c1ccccc1,0.0,2.2,1.1,-0.3,-2.6,76.0*,-13.6,-10.4,.
C[N+]1=C2CCCCCN2C(O)(c2ccccc2)C1 (stereo unspecified),0.0,3.4,-2.6,1.5,-2.1,96.2*,94.3*,-9.5,-11.3
COc1cc(/C=C2\SC(=S)N(CCCCC(=O)O)C2=O)ccc1OS(=O)(=O)c1ccc(C)cc1,5.0,8.9,1.2,11.1,7.6,50.7*,47.9*,-25.2,14.6*
Cc1cc(C(=O)N/N=C/c2ccc(-c3cccc(Br)c3)o2)n[nH]1,1.0,28.4,1.8,4.4,0.2,-5.0,.,.,.
O=C1c2ccccc2C(c2nc3ccccc3[nH]2)N1c1ccccn1 (stereo unspecified),.,-8.6,2.2,-4.5,-0.7,.,.,.,.
O=C(O)/C(=C\c1cccc(F)c1)c1ccc(S(=O)(=O)N2CCCC2)s1,0.0,26.9,1.8,-2.2,0.9,33.0,.,.,.
C=CS(=O)(=O)c1c2cc(OC)ccc2nc2ccc(OC)cc12,.,7.2,0.8,-12.2,1.3,-2.8,.,.,.
O=C(O)Cc1ccc(N=Nc2c(O)c(C(=O)O)cc3ccccc23)cc1,1.0,61.0*,9.8,22.5,45.2,50.3*,72.6*,-5.2,27.9*
CCn1c(/C=C/c2cc[n+](C)cc2)nc2ccccc21,2.0,-6.4,-3.2,-33.8,-0.5,101.8*,11.7,-7.6,.
COC(=O)Cn1c(=NC(=O)c2nc3ccccc3s2)sc2cc(S(C)(=O)=O)ccc21,0.0,.,.,.,.,.,.,.,.
CCc1nnc(NC(=O)CSc2nnc3scc(-c4ccc(C)cc4)n23)s1,2.0,2.0,2.5,0.5,-0.1,-5.3,.,.,.
Cc1oc(/N=C/c2cccc3ccccc23)c(C#N)c1C,8.0,40.9,1.9,-5.1,0.6,65.3*,-11.1,-8.2,.

# Bioassay records deposited in PubChem by several laboratories.
